# Sampled rows, rich in hits. Any-hit rate of the full collection: about 2.7%.
# MC4R barr agon: MC4R agonists recruiting beta-arrestin, primary screen, cell-based, luminescence, agonist arm of biased-ligand search. U2OS MC4R beta-arrestin complementation; percent of melanotan II response, DMSO zero. activation, % at 8.9 µM. 360,000 compounds, 0.98% hits. AID 540308, 2011;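 active means activation above a per-plate cutoff, the mean activation of sample wells on that plate plus 3 SD, cut at about 8% in these data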
# NR2E3 ag-1: NR2E3 agonists in two-hybrid cells, primary screen, cell-based, luminescence, CHO-S, Gal4-NCOR/VP16-NR2E3 | Photoreceptor-specific nuclear receptor (Homo sapiens), Q9Y5X4 | luciferase | inhibition of corepressor binding, % at 3.98 µM | 360,000 compounds, 0.35% hits | AID 602229, 2012;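 active means inhibition above the mean of all tested compounds plus 3 SD, cut at about 70% in these data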;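 further: higher means lower luciferase signal from less NR2E3 corepressor binding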
# MC4R antagonist: MC4R antagonists of cAMP signaling, primary screen, cell-based, TR-FRET, antagonist arm of biased-ligand search. MC4R-expressing cells, MTII-stimulated cAMP, LANCE TR-FRET. inhibition, % at 6.5 µM. 360,000 compounds, 0.48% hits. AID 540295, 2011. Melanocortin receptor 4 (Homo sapiens), P32245;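 active means inhibition above its plate's cutoff, the mean of tested wells on that plate plus 3 SD, cut at about 29% in these data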
#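 Assay system: human MC4R-expressing U2OS cells; reagent: Melanotan II stimulation of cells; dosing: 6.5 µM single dose; timing: compound 30 min, challenge 1 h, detection 1 h; signal: TR-FRET cAMP assay; replicates: one well per compound, no replicates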
# PG9 Ab binder: binders of HIV-1 gp120 antibody PG9, primary screen, biochemical, TR-FRET. inhibition, % at 6.7 µM. 360,000 compounds, 0.43% hits. AID 624416, 2012. HIV-1 gp120 / PG9 antibody interaction. TR-FRET gp120-PG9 antibody binding; in the data active means inhibition above about 8.5%
# NR2E3 ag-2: inhibitors of NR2E3-RetCOR corepressor binding, primary screen, NR2E3 agonist project, biochemical, TR-FRET, GST-NR2E3, biotin-RetCOR | 1536-well | inhibition of corepressor binding, % at 4.78 µM | 320,000 compounds, 0.12% hits | AID 2300, 2010;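 active means percent inhibition above the cutoff of mean plus 3 SD of all tested compounds, set per screening campaign, cut at about 20% in these data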
#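 Material: NR2E3–RetCOR corepressor complex / Incubation: Compound–protein incubation for 5 h at 4 °C / Dosing: compound at 4.8 µM, single dose / Detection: time-resolved FRET / Benchmarks: high control biotin, low control 0.6% DMSO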
# Rev-erbA mod: modulators of Rev-erb alpha DNA binding, primary screen, biochemical, FITC-DNA, fluorescence polarization, uHTS; Rev-erbα–FITC-DNA binding, 90 min; activity, % at 10 µM; 370,000 compounds, 0.79% hits; Nuclear receptor subfamily 1 group D member 1 (Homo sapiens), P20393;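 active means activity above about 14%, limit read from the data; passing the limit was not always enough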
# Target sequence (P20393 whole entry, looked up): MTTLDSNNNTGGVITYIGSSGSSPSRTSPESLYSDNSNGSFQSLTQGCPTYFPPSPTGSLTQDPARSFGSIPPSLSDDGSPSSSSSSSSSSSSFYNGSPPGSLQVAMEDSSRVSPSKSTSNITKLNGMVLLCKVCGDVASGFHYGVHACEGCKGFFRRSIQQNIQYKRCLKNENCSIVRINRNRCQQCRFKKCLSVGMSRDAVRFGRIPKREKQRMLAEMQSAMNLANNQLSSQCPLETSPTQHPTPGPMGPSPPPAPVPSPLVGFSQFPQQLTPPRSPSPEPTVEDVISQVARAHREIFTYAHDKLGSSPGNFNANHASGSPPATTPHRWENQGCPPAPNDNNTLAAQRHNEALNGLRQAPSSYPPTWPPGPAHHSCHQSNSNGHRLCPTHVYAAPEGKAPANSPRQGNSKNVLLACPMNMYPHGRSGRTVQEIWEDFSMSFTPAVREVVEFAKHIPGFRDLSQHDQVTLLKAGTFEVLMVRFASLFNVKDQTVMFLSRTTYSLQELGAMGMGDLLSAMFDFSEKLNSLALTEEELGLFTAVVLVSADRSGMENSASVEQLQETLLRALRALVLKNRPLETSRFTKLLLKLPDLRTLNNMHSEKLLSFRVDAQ
# PG9 binder conf: binders of anti-gp120 antibody PG9, confirmation, biochemical, TR-FRET; shares compounds with PG9 Ab binder; 1,500 compounds, 90% hits; inhibition, % at 6.7 µM; TR-FRET PG9 antibody binding; in the data active means inhibition above about 9%
# PGV04 Ab binding: binders of control antibody PGV04, counter-screen for PG9 antibody binder project, biochemical, TR-FRET, distinct HIV envelope site; 1,500 compounds, 95% hits; shares compounds with PG9 Ab binder; TR-FRET PGV04 antibody-gp120 binding; inhibition, % at 6.7 µM; in the data active means inhibition above about 9.5%
# PG9 bind DR: small-molecule binders of antibody PG9, dose response, biochemical, TR-FRET, HIV-1 gp120 antibody; AID 651848, 2012; shares compounds with PG9 Ab binder; TR-FRET PG9 antibody-gp120 binding inhibition; IC50, µM; 95 tested, under 10 active; in the data active means IC50 below about 10 µM
# PGV04 DR counter: binders of control antibody PGV04, dose response, counter-screen for PG9 antibody binder project, biochemical, TR-FRET, distinct HIV envelope site. AID 651937, 2012. shares compounds with PG9 Ab binder. IC50, µM. 95 compounds, 20% hits. TR-FRET binding to control antibody PGV04
# PG126 DR counter: binders of control antibody PG126, dose response, counter-screen for PG9 antibody binder project, biochemical, TR-FRET, distinct HIV envelope site; shares compounds with PG9 Ab binder; TR-FRET binding to antibody PG126, counterscreen; IC50, µM; 95 compounds, 20% hits; AID 651939, 2012
# A number is an active result; – = inactive; · = not tested or not shown; ! = not active in a repeat. Unless noted, no stated cut-off is given here; in the data, active means IC50 below about 9 µM; inactive means the rest.
SMILES,MC4R barr agon,NR2E3 ag-1,MC4R antagonist,PG9 Ab binder,NR2E3 ag-2,Rev-erbA mod,PG9 binder conf,PGV04 Ab binding,others
CC12CN3CC(C)(CN(C1)C3c1ccc3ccccc3c1O)C2=O (centres undefined),–,–,–,–,–,–,·,·,
CS(=O)(=O)c1ccc2nc(NC(=O)c3cc4ccccc4o3)sc2c1,–,–,–,9.6,–,–,24,33,
CCC1Sc2ccc(S(=O)(=O)CCC(=O)Nc3ccc(OC(F)(F)F)cc3)cc2NC1=O (centres undefined),–,–,–,–,–,–,·,·,
O=c1[nH]c2cc3c(cc2cc1C(c1nnnn1C1CCCC1)N1CCSCC1)OCCO3 (centres undefined),–,–,–,21,–,–,42,29,PG9 bind DR=–;PGV04 DR counter=8;PG126 DR counter=7.8
COc1ccc(C(CNC(=O)c2ccc(OCc3ccccc3)cc2)N2CCOCC2)cc1 (centres undefined),–,–,–,–,–,–,·,·,
C=CCn1c(C)c(C(=O)OCC)c2cc(O)c3ccccc3c21,–,–,–,11,·,–,–,–,PG9 bind DR=–;PGV04 DR counter=–;PG126 DR counter=–
CCCCOc1cccc(C2/C(=C(\O)c3ccc4c(c3)OCCO4)C(=O)C(=O)N2CCN2CCOCC2)c1 (centres undefined),–,–,–,10,–,–,18,31,
O=C(O)Cc1ccc2sc(-c3ccccc3)nc2c1,–,–,–,9.0,–,–,11,17,
COC(=O)C1=C(C)N(Cc2ccc(C(F)(F)F)cc2)C(=NCc2ccc(C(F)(F)F)cc2)NC1c1cccc(F)c1 (centres undefined),·,·,·,–,·,–,·,·,
Cc1nnc(SCC(=O)Nc2ncc(S(=O)(=O)c3ccc([N+](=O)[O-])cc3)s2)s1,–,–,–,–,–,–,·,·,
COC(=O)c1ccc(C2/C(=C(\O)c3ccc(OC)c(C)c3)C(=O)C(=O)N2c2cc(C)on2)cc1 (centres undefined),–,–,–,8.7,–,–,14,19,
Cc1ccc(-c2cc(C(=O)N/N=C/c3ccccc3)n[nH]2)o1,–,–,–,–,–,–,·,·,
Cc1ccc(OCC(=O)Nc2c[nH]c(=O)[nH]c2=O)cc1C,–,–,–,–,–,–,·,·,
COc1ccc2oc(C(=O)Nc3nc(C)cs3)c(C)c2c1,–,–,–,8.8,–,–,13,17,
N=C1/C(=C/c2ccc(OC(=O)c3ccco3)cc2)C(=O)N=C2SC=CN12,–,–,–,–,–,–,·,·,
CC1=CC(C)(C)C(C(=O)O)C(C(=O)O)C1 (centres undefined),–,–,–,–,–,–,·,·,
Cc1cc(C)c2sc(N(CCCN(C)C)C(=O)c3ccc(S(=O)(=O)N4CCCc5ccccc54)cc3)nc2c1,–,–,–,–,–,–,·,·,
COCC(=O)Nc1c(C(=O)Nc2ccc3c(c2)OCO3)oc2ccccc12,–,–,–,–,–,–,·,·,
CCCn1c(/C=C/c2cc[n+](C)cc2)nc2ccccc21,–,–,–,10,–,–,13,15,
Cc1c(C(=O)Nc2nccs2)oc2ccc(Br)cc12,–,–,–,10,·,–,12,15,
CCOC(=O)c1c(C)oc(=O)c(CC)c1O,–,–,–,–,·,–,·,·,
CN(C)c1ccc(C(=O)Nc2ccc(S(=O)(=O)Nc3nccs3)cc2)cc1,–,–,–,26,–,–,38,47,
COc1ccc(C(=O)CSc2nnc(-c3cc(C)on3)o2)cc1,–,–,–,19,–,–,23,49,
COC(=O)CN1C(=O)C2(C(C#N)=C(N)Oc3c2c(C)nn3-c2ccccc2)c2ccccc21 (centres undefined),–,–,–,–,–,–,·,·,
COc1ccc(NC(=O)Cn2c(=O)n(CCC(=O)NCC3CCCO3)c(=O)c3cc(OC)c(OC)cc32)cc1 (centres undefined),–,–,–,–,–,–,·,·,
SMILES,MC4R barr agon,NR2E3 ag-1,MC4R antagonist,PG9 Ab binder,NR2E3 ag-2,Rev-erbA mod,PG9 binder conf,PGV04 Ab binding,others
O=C(Nc1nc2c(Br)cc(Br)cc2c(=O)s1)C1CCC1,–,–,–,10,–,–,18,20,
O=C(N/N=C/c1ccccn1)c1cc(-c2ccncc2)nc2ccccc12,–,–,–,15,–,–,19,34,
COc1ccc(S(=O)(=O)N2CCCCCC2)cc1C(=O)N(C)CCOc1ccc(Cl)cc1,–,–,–,–,–,–,·,·,
CC1=Nc2ccc(C)cc2/C1=C/c1c(N)n2oc(C)cc2nc1=O,9.2!,–,–,17!,–,–,20,43,
CCn1c2c(c3cc(Br)ccc31)CCC/C2=N\O,–,–,–,16,–,–,20,32,
CCC(=O)c1cn(CC(=O)Nc2cccc(C)c2C)c2ccccc12,–,–,–,9.9,–,–,19,23,
O=C(Nc1cccnc1)c1cc(-c2ccc3c(c2)OCO3)on1,–,–,–,12,–,–,10,22,
Cc1ncc(CN2CCN(C3CCCC3)C(CCO)C2)s1 (centres undefined),–,–,–,–,–,–,·,·,
CC1=CC(=C(c2ccc(N)cc2)c2ccc(N)cc2)C=CC1=N,·,·,·,·,·,–,·,·,
CC(C)(C)C(=O)Cn1c(=O)n(-c2ccc(F)cc2F)c(=O)c2sccc21,–,–,–,12,–,–,–,–,
CCN(c1ccc(C(=O)CN2C(=O)NC3(CCOc4ccccc43)C2=O)cc1)S(C)(=O)=O (centres undefined),–,–,–,9.8,–,–,34,32,PG9 bind DR=–;PGV04 DR counter=–;PG126 DR counter=–
CS(=O)(=O)N1CCC(CO)(Cc2ccccc2C(F)(F)F)CC1,–,–,–,–,–,–,·,·,
COC(=O)c1sc(N/N=C/c2ccc(C(C)C)cc2)nc1C,–,–,–,–,–,–,·,·,
CCN(CC)CCN1C(=O)C(O)=C(C(=O)c2cc3cccc(OC)c3o2)C1c1ccc(F)cc1 (centres undefined),–,–,–,14,–,–,30,37,

# Assay outcomes deposited in PubChem BioAssay by several laboratories.
